Results from ChEMBL document CHEMBL4627381, “Licochalcone A Selectively Resensitizes ABCG2-Overexpressing Multidrug-Resistant Cancer Cells to Chemotherapeutic Drugs” (J Nat Prod, 2020).

Tests used:
NCI-H460 = test: Effect on topotecan-induced cytotoxicity against human H460 cells assessed as fold change in topotecan IC50 at 3 uM after 72 hrs by MTT assay relative to topotecan IC50; format: functional
Outline: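 Parental S1 colon and H460 lung cancer cells were exposed for 72 h to a mitoxantrone or topotecan concentration series, with or without modulator at 0.5–3.0 μM, and read by MTT. Fold-reversal is IC50 without modulator divided by IC50 with modulator, taken from dose-response curves of three independent experiments.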

[1] = target: T1, Broad substrate specificity ATP-binding cassette transporter ABCG2 (Homo sapiens, UniProt Q9UNQ0); test: Modulation of ABCG2 (unknown origin) expressed in H460-MX20 cells assessed as increase in intracellular pheophorbide A accumulation at 20 uM incubated for 1 hr by FACScan flow cytometry; format: cell-based
T1 sequence (Q9UNQ0 whole entry): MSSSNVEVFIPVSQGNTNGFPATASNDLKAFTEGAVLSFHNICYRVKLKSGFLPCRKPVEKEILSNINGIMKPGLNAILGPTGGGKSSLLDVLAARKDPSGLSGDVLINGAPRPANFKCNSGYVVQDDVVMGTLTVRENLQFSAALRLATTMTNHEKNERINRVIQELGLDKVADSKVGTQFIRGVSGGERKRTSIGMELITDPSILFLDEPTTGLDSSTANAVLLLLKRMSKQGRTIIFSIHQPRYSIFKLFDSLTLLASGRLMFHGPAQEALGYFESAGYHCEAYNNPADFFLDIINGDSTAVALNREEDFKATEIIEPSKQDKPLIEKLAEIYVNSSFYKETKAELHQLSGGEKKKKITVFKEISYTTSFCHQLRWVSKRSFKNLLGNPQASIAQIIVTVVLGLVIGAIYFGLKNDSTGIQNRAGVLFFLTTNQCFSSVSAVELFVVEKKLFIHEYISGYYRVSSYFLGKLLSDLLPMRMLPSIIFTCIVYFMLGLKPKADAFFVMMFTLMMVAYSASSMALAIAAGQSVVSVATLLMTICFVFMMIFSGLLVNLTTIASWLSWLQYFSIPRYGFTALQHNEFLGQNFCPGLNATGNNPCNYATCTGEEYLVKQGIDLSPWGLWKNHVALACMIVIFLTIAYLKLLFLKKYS
Outline: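 Cells held drug-free 7 days. 3 × 10^5 cells were suspended in IMDM with 5% FCS and loaded with pheophorbide A (ex 395/em 670 nm) for 1 h, with or without LCA (20 μM for single-concentration accumulation) or Ko143 3 μM as reference. Read immediately by flow cytometry. Efflux inhibition was run over a concentration range; mean ± SD of three experiments.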

S1-M1-80 = test: Induction of apoptosis in human S1-M1-80 cells harboring ABCG2 (unknown origin) assessed as early apoptotic cells at 10 uM incubated for 48 hrs by annexin V/propidium iodide staining based flow cytometry (reference value: 2.8%); format: functional
[2] = target: T1, Broad substrate specificity ATP-binding cassette transporter ABCG2; test: Reversal of ABCG2 (unknown origin)-mediated multidrug resistance in human H460-MX20 cells assessed as fold change in mitoxantrone IC50 at 1 uM after 72 hrs by MTT assay relative to mitoxantrone IC50; format: cell-based
Outline: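 Cells held drug-free 7 days, seeded at 5000 per well for 24 h, then exposed 72 h to mitoxantrone or topotecan dilutions with DMSO (≤0.5%), LCA 0.5–3.0 μM, or Ko143 1.0 μM. Viability was read by MTT. IC50 came from fitted dose-response curves of three independent experiments. Fold-reversal = IC50 without modulator divided by IC50 with modulator.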

HEK293 [3] = test: Effect on mitoxantrone-induced cytotoxicity against HEK293 cells assessed as fold change in mitoxantrone IC50 at 3 uM after 72 hrs by CCK8 assay relative to mitoxantrone IC50; format: cell-based; details: human, hek293, 72 h
Outline: (§1)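 Reversal assay in parental pcDNA-HEK293 and transfected HEK293 lines (ABCB1 for colchicine, ABCC1 for etoposide, ABCG2 for mitoxantrone/topotecan). Substrate drug series was given with or without nontoxic modulator (0.5, 1.0, 2.0 or 3.0 μM) for 72 h, with a CCK-8 read-out. Fold-reversal is substrate IC50 without modulator divided by IC50 with modulator. Three independent experiments.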

HEK293 [4] = test: Effect on Colchicine-induced cytotoxicity against HEK293 cells assessed as fold change in colchicine IC50 at 0.5 uM after 72 hrs by CCK8 assay relative to colchicine IC50; format: cell-based; details: human, hek293, 72 h; outline: as §1

Activity [1]: Active
SMILES: C=CC(C)(C)c1cc(/C=C/C(=O)c2ccc(O)cc2)c(OC)cc1O [LICOAGROCHACONE A]
fold change (FC) (NCI-H460): 1.7
Activity (S1-M1-80): 2.5%
fold change (FC) [2]: 13.4
fold change (FC) (HEK293 [3]): 1
fold change (FC) (HEK293 [4]): 1
